Active and inactive are the calls of the source. No cut-off for these calls is given here.
Legend:
Calf thymus DNA [1] = test: Binding affinity to calf thymus DNA in BPE buffer assessed as change in melting temperature at drug/DNA base pair ratio 1; format: nucleic-acid assay; conditions: Bos taurus
Method in brief: (§1)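 Melting curves are read at 260 nm in BPE buffer, pH 7.1 (6 mM Na2HPO4, 2 mM NaH2PO4, 1 mM EDTA), in Peltier-heated 10 mm quartz cuvettes. Temperature rises from 20 to 100 °C at 1 °C/min and is monitored with a platinum probe. Tm is taken as the midpoint of the hyperchromic transition.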

Nucleic Acid [2] = test: Binding affinity to poly(dA-dT)2 in BPE buffer assessed as change in melting temperature at drug/DNA base pair ratio 1; format: nucleic-acid assay; method in brief: as §1
[3] = molecular target: T1, DNA topoisomerase 1 (Homo sapiens) (UniProt P11387); test: Inhibition of human recombinant topoisomerase 1-mediated supercoiled pUC19 DNA relaxation up to 100 uM […] by agarose gel electrophoresis analysis; conditions: in the assay text read “45 mins” for “2 hrs”
T1 sequence (whole entry): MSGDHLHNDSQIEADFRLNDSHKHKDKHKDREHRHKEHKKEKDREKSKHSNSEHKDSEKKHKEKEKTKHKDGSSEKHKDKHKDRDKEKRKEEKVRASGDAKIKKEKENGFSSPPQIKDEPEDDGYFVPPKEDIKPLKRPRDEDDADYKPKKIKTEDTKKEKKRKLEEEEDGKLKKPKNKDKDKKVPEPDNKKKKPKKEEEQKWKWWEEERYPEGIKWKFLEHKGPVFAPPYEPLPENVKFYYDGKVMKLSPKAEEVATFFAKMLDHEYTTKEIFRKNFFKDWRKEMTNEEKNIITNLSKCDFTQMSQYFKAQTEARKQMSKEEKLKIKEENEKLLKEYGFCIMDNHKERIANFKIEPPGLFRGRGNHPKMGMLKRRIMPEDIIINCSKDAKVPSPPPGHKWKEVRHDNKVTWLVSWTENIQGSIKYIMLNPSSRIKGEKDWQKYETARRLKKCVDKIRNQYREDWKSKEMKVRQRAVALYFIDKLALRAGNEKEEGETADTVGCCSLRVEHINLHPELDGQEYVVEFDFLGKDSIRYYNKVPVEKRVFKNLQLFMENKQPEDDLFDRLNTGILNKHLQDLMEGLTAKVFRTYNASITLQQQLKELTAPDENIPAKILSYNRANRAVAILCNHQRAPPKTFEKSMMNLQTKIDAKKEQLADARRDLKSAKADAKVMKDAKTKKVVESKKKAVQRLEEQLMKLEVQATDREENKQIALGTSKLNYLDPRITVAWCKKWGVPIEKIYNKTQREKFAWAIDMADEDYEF
Method in brief: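 Supercoiled pUC19 (130 ng) is incubated with 4 units of recombinant human topoisomerase I for 45 min at 37 °C. The relaxation buffer is 50 mM Tris pH 7.8, 50 mM KCl, 10 mM MgCl2, 1 mM DTT and 1 mM EDTA, with graded drug. Reactions are stopped with 0.25% SDS and 250 μg/mL proteinase K. Samples are run on 1% agarose for 2 h at 120 V and stained with ethidium bromide.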

HT-29 = test: Antiproliferative activity against human HT-29 cells after 72 hrs by MTS assay; format: functional, cell-based; conditions: HT-29, 72 h
Calf thymus DNA [4] = test: Binding affinity to calf thymus DNA at drug/DNA base pair ratio up to 4 by circular dichroism analysis; format: nucleic-acid assay; conditions: Bos taurus
Method in brief: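 CD spectra are recorded in 1 mM sodium cacodylate buffer, pH 7.0, in 10 mm quartz cuvettes, averaging four scans. A 50 μM drug solution is diluted stepwise with 5 mM DNA. Alternatively, the drug–DNA complex at high P/D is diluted with pure ligand solution to reach the desired drug/DNA ratio.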

Calf thymus DNA [5] = test: Binding affinity to calf thymus DNA in BPE buffer at drug/DNA base pair ratio up to 10 by UV spectroscopic analysis; format: nucleic-acid assay; conditions: Bos taurus
Method in brief: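 Absorption spectra are recorded in BPE buffer, pH 7.1, at a constant drug concentration of 20 μM. Aliquots of concentrated calf thymus DNA are added to cover a range of DNA-phosphate/drug ratios.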

PC-3 = test: Antiproliferative activity against human PC3 cells after 72 hrs by MTS assay; format: functional, cell-based; conditions: PC-3, 72 h
MCF7 = test: Antiproliferative activity against human MCF7 cells after 72 hrs by MTS assay; format: functional, cell-based; conditions: MCF7, 72 h
Calf thymus DNA [6] = test: Binding affinity to calf thymus DNA by fluorescence titration assay; format: nucleic-acid assay, Bos taurus
Method in brief: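 Intrinsic drug fluorescence is measured at room temperature with excitation at 360 nm and emission scanned over 380–520 nm. Drug is held at 10 μM with DNA at 0.01–1 mM, each sample prepared separately. The apparent KD is obtained by nonlinear least-squares fitting to KD = [ligand][DNA]/[ligand-DNA].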

Nucleic Acid [7] = test: Binding affinity to DNA assessed as inhibition of cleavage of DNA substrate up to 100 uM by Dnase1 footprinting assay; format: nucleic-acid assay
Method in brief: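 DNase I is then added to a final concentration of about 0.01 unit/mL. Digestion runs 3 min and is stopped by freeze-drying. Protected sites are localized on the gel.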

Nucleic Acid [8] = test: Binding affinity to DNA assessed as inhibition of cleavage of DNA substrate by densitometric analysis; format: nucleic-acid assay

Compound	ΔTm (Calf thymus DNA [1]) [°C]	ΔTm (Nucleic Acid [2]) [°C]	other results
COc1cc2ncnc(Nc3ccc(F)c(Cl)c3)c2cc1OC	0.2	0.4	–
COc1cc2ncnc(N(C)c3cccc(NC(=O)Nc4ccccc4)c3)c2cc1OC	6	9.9	–
CCCN(c1ccc(C)c(Br)c1)c1ncnc2cc(OC)c(OC)cc12	7	12.6	–
COc1cc2ncnc(Oc3cccc(NC(=O)Nc4ccccc4)c3)c2cc1OC	0.4	0.5	–
COc1cc2ncnc(Nc3cccc(Br)c3)c2cc1OC	0.2	0.4	inhibition [3]: inactive; IC50 (HT-29): 10.1 µM; Activity (Calf thymus DNA [4]): Active; Activity (Calf thymus DNA [5]): Active; IC50 (PC-3): > 10 µM; IC50 (MCF7): 4.7 µM
CCN(CC)CCN(c1ccc(C)c(Br)c1)c1ncnc2cc(OC)c(OC)cc12	14	24.1	inhibition [3]: inactive; IC50 (HT-29): 5.6 µM; Activity (Calf thymus DNA [4]): Active; Activity (Calf thymus DNA [5]): Active; Kd (Calf thymus DNA [6]): 40.2 µM; Activity (Nucleic Acid [7]): Active; IC50 (PC-3): > 10 µM; Activity (Nucleic Acid [8]): Active; IC50 (MCF7): 6.8 µM
COc1ccc(NC(=O)Nc2cccc(N(C)c3ncnc4cc(OC)c(OC)cc34)c2)cc1	6.8	11	–
COc1cc2ncnc(N(C)c3cccc(C)c3)c2cc1OC	7.1	9.7	–
COc1cc2ncnc(Nc3ccc(Br)cc3)c2cc1OC	3.9	0.2	–
COc1ccc(NC(=O)Nc2cccc(Oc3ncnc4cc(OC)c(OC)cc34)c2)cc1	0.2	0.3	–
COc1cc2ncnc(Nc3ccc(Br)cc3F)c2cc1OC	0.1	0.3	–
COc1cc2ncnc(Oc3ccc(Br)cc3F)c2cc1OC	0.8	0.5	–
COc1cc2ncnc(N(c3ccc(C)c(Br)c3)C(C)C)c2cc1OC	5.8	12.4	–
COc1ccc(NC(=O)Nc2ccc(Oc3ncnc4cc(OC)c(OC)cc34)cc2)cc1	0.3	0.5	–
COc1cc2ncnc(N(Cc3ccccc3)c3ccc(C)c(Br)c3)c2cc1OC	6.5	9.6	–
CCCCNC(=O)Nc1ccc(N(C)c2ncnc3cc(OC)c(OC)cc23)cc1	0.3	0.4	–
COc1cc2ncnc(Nc3ccc(C(F)(F)F)cc3)c2cc1OC	0.1	0.5	–
COc1cc2ncnc(N(C)c3ccc(NC(=O)Nc4ccccc4)cc3)c2cc1OC	0.4	0.6	–
COc1cc2ncnc(N(C)c3ccc(C(F)(F)F)cc3)c2cc1OC	6.5	9.1	–
COc1cc2ncnc(Nc3cccc(F)c3)c2cc1OC	0.2	0.4	–
COc1cc2ncnc(Nc3ccc(C)c(Br)c3)c2cc1OC	0.2	0.4	–
CCN(c1ccc(C)c(Br)c1)c1ncnc2cc(OC)c(OC)cc12	8.8	13.4	–
COc1cc2ncnc(N(C)c3cccc(C(F)(F)F)c3)c2cc1OC	5.8	9.5	–
COc1cc2ncnc(N(C)c3cccc(F)c3)c2cc1OC	7.3	9.8	–
COc1cc2ncnc(N(C)c3ccc(C)c(Cl)c3)c2cc1OC	8.9	13.7	–
COc1cc2ncnc(Nc3ccc(C)c(C(F)(F)F)c3)c2cc1OC	0.4	0.5	–
COc1cc2ncnc(Oc3cccc(Br)c3)c2cc1OC	0.7	0.7	–

Compound	ΔTm (Calf thymus DNA [1]) [°C]	ΔTm (Nucleic Acid [2]) [°C]	other results
COc1cc2ncnc(N(C)c3cc(Br)ccc3Br)c2cc1OC	1.6	3.3	–
COc1cc2ncnc(Nc3ccc(C)c(Cl)c3)c2cc1OC	0.3	0.4	–
COc1cc2ncnc(Nc3cccc(C(F)(F)F)c3)c2cc1OC	0.2	0.5	–
COc1cc2ncnc(N(C)c3ccc(Br)cc3F)c2cc1OC	1.4	3.3	–
Fc1cc(Br)ccc1Nc1ncnc2cc3c(cc12)OCO3	0.3	0.5	–
COc1cc2ncnc(N(C)c3ccc(C)c(Br)c3)c2cc1OC	8.4	15	inhibition [3]: inactive; IC50 (HT-29): 6.3 µM; Activity (Calf thymus DNA [4]): Active; Activity (Calf thymus DNA [5]): Active; Kd (Calf thymus DNA [6]): 326 µM; Activity (Nucleic Acid [7]): Active; IC50 (PC-3): 9.5 µM; Activity (Nucleic Acid [8]): Active; IC50 (MCF7): 9.9 µM
COc1cc2ncnc(Oc3ccc(NC(=O)Nc4ccccc4)cc3)c2cc1OC	0.4	0.5	–
COc1cc2ncnc(N(C)c3ccc(C)c(F)c3)c2cc1OC	7.3	11.3	–
COc1cc2ncnc(N(C)c3ccc(F)c(Cl)c3)c2cc1OC	6.1	10.5	–
COc1cc2ncnc(N(C)c3cccc(Br)c3)c2cc1OC	8.1	12.2	inhibition [3]: inactive
COc1cc2ncnc(Oc3ccc(F)c(Cl)c3)c2cc1OC	1.2	0.5	–
COc1cc2ncnc(Nc3ccc(C)c(F)c3)c2cc1OC	0.2	0.5	–
COc1cc2ncnc(N(C)c3ccc(Br)cc3)c2cc1OC	6	10.8	–
COc1cc2ncnc(N(CCN3CCCCC3)c3ccc(C)c(Br)c3)c2cc1OC	13.5	27.7	Activity (Nucleic Acid [7]): Active
CCCCNC(=O)Nc1cccc(N(C)c2ncnc3cc(OC)c(OC)cc23)c1	5.7	8.1	–
COc1cc2ncnc(Nc3cccc(Cl)c3)c2cc1OC	1.8	0.3	–
CN(c1ccc(Br)cc1F)c1ncnc2cc3c(cc12)OCO3	3.6	4.2	–
CN(c1ccc(F)c(Cl)c1)c1ncnc2cc3c(cc12)OCO3	2.8	4.6	–
Fc1ccc(Nc2ncnc3cc4c(cc23)OCO4)cc1Cl	0.3	0.4	–
COc1cc2ncnc(N(C)c3ccc(C)c(C(F)(F)F)c3)c2cc1OC	7.8	11	–
COc1cc2ncnc(N(C)c3cccc(NC(=O)Nc4ccc(F)c(Cl)c4)c3)c2cc1OC	7.7	10.5	–
COc1cc2ncnc(Nc3cc(Br)ccc3Br)c2cc1OC	0.4	0.5	–
COc1cc2ncnc(N(CCN(C)C)c3ccc(C)c(Br)c3)c2cc1OC	9.9	20	–
CCNC(=O)Nc1cccc(N(C)c2ncnc3cc(OC)c(OC)cc23)c1	5.2	7.9	–
COc1cc2ncnc(N(C)c3cccc(NC(=O)NC4CCCCC4)c3)c2cc1OC	5.7	9.7	–
COc1cc2ncnc(Nc3cccc(C)c3)c2cc1OC	0.3	0.3	–
COc1cc2ncnc(N(C)c3cccc(Cl)c3)c2cc1OC	7.7	12.4	–

From ChEMBL document CHEMBL1275400, “Design, synthesis, and DNA-binding of N-alkyl(anilino)quinazoline derivatives” (J Med Chem, 2010)
